Measured values from ChEMBL document CHEMBL1833957, “P1-substituted symmetry-based human immunodeficiency virus protease inhibitors with potent antiviral activity against drug-resistant viruses” (J Med Chem, 2011).

Experiments:
[1] = Cmax in rat at 5 mg/kg, po; assay type: ADME, organism-based; design: dose 5 mg/kg, route oral; conditions: in vivo
How it was run: (§1)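 Rats given a single 5 mg/kg oral dose with no ritonavir. Plasma Cmax is reported in μg/mL and AUC in μg h/mL.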

[2] = Cmax in rat at 5 mg/kg, po co-administered with 5 mg/kg of CYP3A4 inhibitor ritonavir; assay type: ADME, organism-based; design: dose 5 mg/kg, route oral; conditions: in vivo
How it was run: (§2)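 Rats given 5 mg/kg orally together with 5 mg/kg ritonavir. Plasma Cmax is reported in μg/mL and AUC in μg h/mL.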

[3] = AUC in rat at 5 mg/kg, po; assay type: ADME, organism-based; design: dose 5 mg/kg, route oral; conditions: plasma; how it was run: as §1
[4] = Oral bioavailability in rat at 5 mg/kg co-administered with 5 mg/kg of CYP3A4 inhibitor ritonavir relative to iv dose without ritonavir co-administration; assay type: ADME, organism-based; conditions: in vivo
How it was run: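 Rats given 5 mg/kg orally with 5 mg/kg ritonavir. Bioavailability (%) is calculated against an IV dose given without ritonavir.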

Liver microsomes [5] = assay: Metabolic stability in human liver microsomes assessed as disappearance of the compound after 20 mins in the presence of 0.4 uM CYP3A4 inhibitor ritonavir; assay type: ADME, Microsome
[6] = tested on: Human immunodeficiency virus 1; assay: Antiviral activity against HIV1 A17 harboring protease L10F, V32I, M46I, I47V, Q58E and I84V mutant infected in human MT4 cells assessed as inhibition of virus-induced cell death after 5 days by MTT assay relative to wild type HIV1 pNL4-3; assay type: functional
Rattus norvegicus = assay: Ratio of AUC in rat at 5 mg/kg, po co-administered with 5 mg/kg CYP3A4 inhibitor ritonavir to AUC in rat at 5 mg/kg, po in the absence of CYP3A4 inhibitor ritonavir; assay type: ADME, organism-based; conditions: in vivo
Liver microsomes [7] = assay: Metabolic stability in human liver microsomes assessed as disappearance of the compound after 20 mins in the presence of 0.4 uM CYP3A4 inhibitor ritonavir
[8] = Metabolic stability in human liver microsomes assessed as disappearance of the compound after 20 mins; assay type: ADME, Microsome; conditions: read-out: Drug metabolism
[9] = tested on: Human immunodeficiency virus 1; assay: Antiviral activity against HIV1 B26 harboring protease L33F, K45I, M46I, I50V, A71V and V82F mutant infected in human MT4 cells assessed as inhibition of virus-induced cell death after 5 days by MTT assay relative to wild type HIV1 pNL4-3; assay type: functional
[10] = AUC in rat at 5 mg/kg, po co-administered with 5 mg/kg of CYP3A4 inhibitor ritonavir; assay type: ADME, organism-based; conditions: plasma; how it was run: as §2
[11] = tested on: Human immunodeficiency virus 1; assay: Antiviral activity against wild type HIV1 pNL4-3 infected in human MT4 cells assessed as inhibition of virus-induced cell death after 5 days by MTT assay in presence of 50% human serum; assay type: functional, organism-based; conditions: Human immunodeficiency virus 1, pNL4-3, MT4, 120 h
[12] = Oral bioavailability in rat at 5 mg/kg; assay type: ADME, organism-based; conditions: in vivo
[13] = tested on: Human immunodeficiency virus 1; assay: Antiviral activity against wild type HIV1 pNL4-3 infected in human MT4 cells assessed as inhibition of virus-induced cell death after 5 days by MTT assay; assay type: functional, organism-based; conditions: Human immunodeficiency virus 1, pNL4-3, MT4, 120 h
How it was run: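 EC50 measured against wild-type virus in MT-4 cells, with no human serum added.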

[14] = tested on: Human immunodeficiency virus 1; assay: (§3) Antiviral activity against HIV1 isolate 1 harboring protease L10I, E35D, N37D, M46I, I54V, G57R, L63P, A71V, T74P, I84V, L90M, I93L mutant infected in human MT4 cells assessed as inhibition of virus-induced cell death after 5 days by MTT assay relative to wild type HIV1 pNL4-3; assay type: functional
[15] = tested on: Human immunodeficiency virus 1; assay: as §3, with “HIV1” for “HIV1 isolate 1”, “I13V, G16A, Q18H, L33F,” for “E35D,”, “G57R, Q61H,I62V,” for “G57R,”, “A71L, I72T, L76V, V77I, V82A, N88G,” for “A71V, T74P, I84V,”; assay type: functional

Compound	Cmax [1] [ng/mL]	Cmax [2] [ng/mL]	AUC [3] [ng·h/mL]	bioavailability [4] [%]	Stability (Liver microsomes [5])	fold change (FC) [6]	Ratio AUC (Rattus norvegicus)	Stability (Liver microsomes [7])	metabolised at 20 min [8] [%]	fold change (FC) [9]	AUC [10] [ng·h/mL]	EC50 [11] [nM]	bioavailability [12] [%]	EC50 [13] [nM]	fold change (FC) [14]	fold change (FC) [15]
COC(=O)N[C@H](C(=O)N[C@@H](Cc1ccccc1)C[C@H](O)[C@H](Cc1ccc(-c2ccccn2)cc1)NC(=O)[C@@H](NC(=O)OC)C(C)(C)C)C(C)(C)C	280	1550	190	> 100	Stable	20	25	Stable	40	29	4880	19	7	6		
COC(=O)N[C@H](C(=O)N[C@@H](Cc1ccccc1)C[C@H](O)[C@H](Cc1ccc(-c2cccnc2)cc1)NC(=O)[C@@H](NC(=O)OC)C(C)(C)C)C(C)(C)C	180	430	160	25	Stable	2		Stable	40	3	740	35	5	11	29	17
COC(=O)N[C@H](C(=O)N[C@@H](Cc1ccccc1)C[C@H](O)[C@H](Cc1ccc(-c2ccncc2)cc1)NC(=O)[C@@H](NC(=O)OC)C(C)(C)C)C(C)(C)C						2				3		34		13		
COC(=O)N[C@H](C(=O)N[C@@H](Cc1ccccc1)C[C@H](O)[C@H](Cc1ccc(-c2ccc(F)nc2)cc1)NC(=O)[C@@H](NC(=O)OC)C(C)(C)C)C(C)(C)C						12				14		14		3	58	7
COC(=O)N[C@H](C(=O)N[C@@H](Cc1ccccc1)C[C@H](O)[C@H](Cc1ccc(-c2ccnc(F)c2)cc1)NC(=O)[C@@H](NC(=O)OC)C(C)(C)C)C(C)(C)C						10				10		7		2	30	2
COC(=O)N[C@H](C(=O)N[C@@H](Cc1ccccc1)C[C@H](O)[C@H](Cc1ccc(-c2ccc(C#N)nc2)cc1)NC(=O)[C@@H](NC(=O)OC)C(C)(C)C)C(C)(C)C						8				12		23		6	16	3
COC(=O)N[C@H](C(=O)N[C@@H](Cc1ccccc1)C[C@H](O)[C@H](Cc1ccc(-c2ccc(CO)nc2)cc1)NC(=O)[C@@H](NC(=O)OC)C(C)(C)C)C(C)(C)C						0.2				0.6		45		14	12	2
COC(=O)N[C@H](C(=O)N[C@@H](Cc1ccccc1)C[C@H](O)[C@H](Cc1ccc(-c2cnccn2)cc1)NC(=O)[C@@H](NC(=O)OC)C(C)(C)C)C(C)(C)C						7				4		151		54		
COC(=O)N[C@H](C(=O)N[C@@H](Cc1ccccc1)C[C@H](O)[C@H](Cc1ccc(-c2cncnc2)cc1)NC(=O)[C@@H](NC(=O)OC)C(C)(C)C)C(C)(C)C						41				74		58		2		
COC(=O)N[C@H](C(=O)N[C@@H](Cc1ccccc1)C[C@H](O)[C@H](Cc1ccc(-c2cnc3ccccc3c2)cc1)NC(=O)[C@@H](NC(=O)OC)C(C)(C)C)C(C)(C)C	20	220	30	63							1850		1			
COC(=O)N[C@H](C(=O)N[C@@H](Cc1ccccc1)C[C@H](O)[C@H](Cc1ccc(-c2ccccc2)cc1)NC(=O)[C@@H](NC(=O)OC)C(C)(C)C)C(C)(C)C						21				12		95		4		
COC(=O)N[C@H](C(=O)N[C@@H](Cc1ccccc1)C[C@H](O)[C@H](Cc1ccc(-c2cccc(CO)c2)cc1)NC(=O)[C@@H](NC(=O)OC)C(C)(C)C)C(C)(C)C						1				1		92		21	52	4
COC(=O)N[C@H](C(=O)N[C@@H](Cc1ccccc1)C[C@H](O)[C@H](Cc1ccc(-c2ccc(CO)cc2)cc1)NC(=O)[C@@H](NC(=O)OC)C(C)(C)C)C(C)(C)C		10		0.3		2				2	10	18	0	5	45	2
CNC(=O)c1ccc(-c2ccc(C[C@H](NC(=O)[C@@H](NC(=O)OC)C(C)(C)C)[C@@H](O)C[C@H](Cc3ccccc3)NC(=O)[C@@H](NC(=O)OC)C(C)(C)C)cc2)cc1						1				1		56		4	7	1
CNC(=O)c1cccc(-c2ccc(C[C@H](NC(=O)[C@@H](NC(=O)OC)C(C)(C)C)[C@@H](O)C[C@H](Cc3ccccc3)NC(=O)[C@@H](NC(=O)OC)C(C)(C)C)cc2)c1						0.4				0.5		842		159		
COC(=O)N[C@H](C(=O)N[C@@H](Cc1ccccc1)C[C@H](O)[C@H](Cc1ccc(-c2ccc(C(C)=O)cc2)cc1)NC(=O)[C@@H](NC(=O)OC)C(C)(C)C)C(C)(C)C		50		27		9				8	220	3	0	1	28	4
COC(=O)N[C@H](C(=O)N[C@@H](Cc1ccccc1)C[C@H](O)[C@H](Cc1ccc(-c2ccc(OC)cc2)cc1)NC(=O)[C@@H](NC(=O)OC)C(C)(C)C)C(C)(C)C		50		14		48				30	270	3	0	1	34	18
COC(=O)N[C@H](C(=O)N[C@@H](Cc1ccccc1)C[C@H](O)[C@H](Cc1ccc(-c2ccc(O)cc2)cc1)NC(=O)[C@@H](NC(=O)OC)C(C)(C)C)C(C)(C)C						3				3		71		13		
COC(=O)N[C@H](C(=O)N[C@@H](Cc1ccccc1)C[C@H](O)[C@H](Cc1ccc(-c2cccc(N)c2)cc1)NC(=O)[C@@H](NC(=O)OC)C(C)(C)C)C(C)(C)C	100	100	20	5		3				3	70	20	1	5	9	1
COC(=O)N[C@H](C(=O)N[C@@H](Cc1ccccc1)C[C@H](O)[C@H](Cc1ccc(-c2ccc(N)cc2)cc1)NC(=O)[C@@H](NC(=O)OC)C(C)(C)C)C(C)(C)C						7				9		38		6	45	7
COC(=O)N[C@H](C(=O)N[C@H](Cc1ccc(-c2ccccn2)cc1)C[C@H](O)[C@H](Cc1ccccc1)NC(=O)[C@@H](N1CCN(Cc2cccc(C(C)(C)O)n2)C1=O)C(C)(C)C)C(C)(C)C						3				7					57	2
Cc1cccc(C)c1OCC(=O)N[C@@H](Cc1ccccc1)[C@@H](O)C[C@H](Cc1ccccc1)NC(=O)[C@H](C(C)C)N1CCCNC1=O [LOPINAVIR]						59				211					62	234
